Screening results from PubChem BioAssay.
HSF1 inhib – HSF1 inhibitors in luciferase reporter cells, primary screen, cell-based, NIH3T3, luminescence; AID 2098, 2009; activity change, negative = inhibition, % at 7.5 µM (by protocol); 0.77% of 300,000 active; NIH3T3-HGL HSE-luciferase, MG132-induced, luminescence 8 h; active compounds read low;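 active = more than half of replicate wells show activity change below -50%, luminescence cut by over half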;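 also: luciferase reports HSF-1 transcriptional activity via heat shock element; 0% = median of DMSO wells and -100% = zero luminescence signal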
HIF activator – HIF pathway transcriptional activators, primary screen, cell-based, U2OS HRE-luciferase, luminescence; U2OS HRE-luciferase reporter; normalized: DMSO 0%, desferrioxamine 100%; activation, % at 7.5 µM (by protocol); 0.32% of 300,000 active;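 active = mean activation of at least 10% of the iron chelator positive control signal, with at least half of replicates also reaching 10%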
T cruzi repl – inhibitors of intracellular T. cruzi growth, primary screen, luminescence, NIH3T3 host cells; 1.4% of 300,000 active; T. cruzi beta-gal in NIH3T3, 90 h; inhibition, % (test concentration not listed);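 active = mean inhibition across valid replicates above about 55%, limit read from the data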;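 also: signal also drops with host cell toxicity which is not excluded here; 0% = plate median of DMSO wells and 100% = zero luminescence signal; higher percent means less beta-gal luminescence so fewer parasites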
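assay system = mouse NIH/3T3 fibroblasts infected with β-gal-expressing T. cruzi Tulahuen C4 | input = 5,000 NIH/3T3 host cells per well | buffer or medium = DMEM plus 2% FBS | timing = 3 h host attachment, then at least 90 h co-culture | measured by = GalScreen luminescence, 60 min | evaluation = luminescence reflecting intracellular parasite burden, expressed as percent inhibition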
HSF1 activator – HSF-1 activators, primary screen, NIH3T3-HGL cells, MG132 stress, luminescence, single point; activation, % at 9 µM; 1.7% of 300,000 active; AID 504408, 2011; NIH3T3-HGL HSF-1 luciferase reporter, 8 h; 100% = twice DMSO control signal;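 active = mean replicate activation of at least 50% with a set share of replicates each reaching 50%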;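 also: 0% = median of the neutral control wells and 100% = twice that signal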
Calb FLC – C. albicans growth inhibition with fluconazole, primary screen, CaCi-2 strain, Alamar Blue fluorescence. C. albicans CaCi-2 + fluconazole, 48 h. growth inhibition, % (no concentration beside the values). 0.57% of 300,000 active;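 active = growth inhibition above about 58% in most replicates, limit read from the data, passing the limit was not always enough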;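 also: all wells also contain fluconazole at 8 µg/ml as a sub-toxic cotreatment; 0% = median of DMSO wells and 100% = median of geldanamycin control wells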
The depositor's hits bear a star. Most compounds without a hit are left out; they make up all but 4.4% or so of the library.

What do the screens show for `CN(CC(=O)Nc1cccc(F)c1)C(=O)c1ccccc1OCC(=O)Nc1cccc(C(F)(F)F)c1`?
HSF1 inhib: 7; HIF activator: 0; T cruzi repl: 61*; HSF1 activator: 9; Calb FLC: -4

What do the screens show for `CCC(c1nnnn1C(C)(C)C)N(Cc1ccco1)Cc1cc2cccc(C)c2[nH]c1=O` (stereo unspecified)?
HSF1 inhib: 49; HIF activator: -1; T cruzi repl: 41; HSF1 activator: 66*; Calb FLC: 9

What do the screens show for `O=C(N/N=C/c1ccc(-c2cccc([N+](=O)[O-])c2)o1)c1cccs1`?
HSF1 inhib: 13; HIF activator: 1; T cruzi repl: 80*; HSF1 activator: 25; Calb FLC: -1

Results for COc1ccc(NC(=O)c2csc(Cc3ccccc3)n2)cc1 ?
HSF1 inhib: 9; HIF activator: 5; T cruzi repl: 3; HSF1 activator: 24; Calb FLC: 3

What do the screens show for `COC(=O)c1ccccc1NC1=C/C(=N\S(=O)(=O)c2cccs2)c2ccccc2C1=O`?
HSF1 inhib: 33; HIF activator: 0; T cruzi repl: 47; HSF1 activator: 40; Calb FLC: 38

Results for Cc1cc(C)c(C#N)c(SCC(=O)NC(C)(C)C)n1 ?
HSF1 inhib: -65*; HIF activator: 0; T cruzi repl: 1; HSF1 activator: -74; Calb FLC: 12

How did COc1ccc(CCN(C)CCC(=O)Nc2cccc(C)c2)cc1OC do in these assays?
HSF1 inhib: -10; HIF activator: 0; T cruzi repl: 38; HSF1 activator: 0; Calb FLC: 1

What do the screens show for `CCOC(=O)C1CCN(C(=O)Nc2c(-c3ccccc3)noc2C)CC1`?
HSF1 inhib: -4; HIF activator: 0; T cruzi repl: -17; HSF1 activator: -5; Calb FLC: -1

Results for COCCC(=O)N1CCCC(CCC(=O)NCc2ccc(F)c(F)c2)C1 (stereo unspecified) ?
HSF1 inhib: 2; HIF activator: 1; T cruzi repl: 5; HSF1 activator: 9; Calb FLC: -16

How did CCN(CC(=O)Nc1c(C(=O)OC)[nH]c2ccccc12)c1ccc2c(c1)OCO2 do in these assays?
HSF1 inhib: -11; HIF activator: -1; T cruzi repl: 2; HSF1 activator: -3; Calb FLC: 26

What do the screens show for `Cc1cccc(NC(=O)c2ccc([N+](=O)[O-])s2)n1`?
HSF1 inhib: 17; HIF activator: 1; T cruzi repl: 65*; HSF1 activator: 24; Calb FLC: -1

How did CCCn1c(O)c(N=NC(=O)c2ccco2)c2ccccc21 do in these assays?
HSF1 inhib: -55*; HIF activator: 0; T cruzi repl: 11; HSF1 activator: -65; Calb FLC: 59

What do the screens show for `O=[N+]([O-])c1ccc(O)c(/C=N/Nc2ccc(Cl)nn2)c1`?
HSF1 inhib: 34; HIF activator: 64*; T cruzi repl: 84*; HSF1 activator: 41; Calb FLC: 117*

What do the screens show for `CNC(=O)NNC(=O)c1csc(Cc2c(Cl)sc3ccc(Cl)cc23)n1`?
HSF1 inhib: 2; HIF activator: -1; T cruzi repl: 18; HSF1 activator: 19; Calb FLC: 7

What do the screens show for `COc1cc(-c2ccc3oc(-c4ccsc4)cc3c2)cc(OC)c1OC`?
HSF1 inhib: 20; HIF activator: 0; T cruzi repl: 3; HSF1 activator: 12; Calb FLC: -2

What do the screens show for `Cc1ccc(-c2cnn(-c3cccc([N+](=O)[O-])c3)c2N)cc1`?
HSF1 inhib: 32; HIF activator: 4; T cruzi repl: 16; HSF1 activator: 60*; Calb FLC: -11

Results for CCc1cc2c(N=Nc3c(O)[nH]c4ccccc34)ncnc2s1 ?
HSF1 inhib: -3; HIF activator: 1; T cruzi repl: 4; HSF1 activator: -8; Calb FLC: 45

How did O=C(N/N=C/c1ccccc1Cl)c1ccc(F)cc1 do in these assays?
HSF1 inhib: 32; HIF activator: 4; T cruzi repl: -1; HSF1 activator: 56*; Calb FLC: -12
